The term IC50 denotes the point on the concentration scale where inhibition reaches its midpoint.

The structures appear in SMILES notation. The source made the active and inactive calls. No cut-off for these calls is given here.

26 compounds from ChEMBL document CHEMBL3393016, “Development of novel Asf1-H3/H4 inhibitors” (Bioorg Med Chem Lett, 2015) can be followed below.

For the first test, the target named is T1, Histone chaperone ASF1A (Homo sapiens, UniProt Q9Y294). The test is described as follows: Inhibition of His-tagged human Asf1a binding with H3/H4 assessed as fluorescence intensity after 30 mins by ALPHA assay.
T1 sequence (Q9Y294 whole entry): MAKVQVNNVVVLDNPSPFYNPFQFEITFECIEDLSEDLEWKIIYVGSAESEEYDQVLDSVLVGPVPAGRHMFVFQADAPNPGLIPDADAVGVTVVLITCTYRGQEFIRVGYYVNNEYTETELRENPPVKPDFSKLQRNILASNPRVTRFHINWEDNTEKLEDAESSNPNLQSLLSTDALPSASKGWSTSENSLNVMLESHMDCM
Consider `COc1cc(/C=N/NC(=O)c2ccc(NC(=O)c3ccccc3)cc2)ccc1O`, for which the 50% inhibitory concentration (IC50) is above 100 µM.

With `COc1cc(/C=N/NC(=O)c2ccc(NC(=O)c3ccccc3)cc2)ccn1`, the 50% inhibitory concentration (IC50) is above 100 µM.

For `COc1cc(C/C=N/NC(=O)c2ccc(NC(=O)c3ccccc3)cc2)cc(Br)c1O`, the IC50 is above 100 µM.

Consider `COc1cc(/C=N/NC(=O)Cc2ccc(NC(=O)c3ccccc3)cc2)cc(Br)c1O`, for which the IC50 is above 100 µM.

Take `COc1cc(/C=N/NC(=O)C2CCNCC2)cc(Br)c1O`: the half-maximal inhibitory concentration (IC50) is above 100 µM.

Take `O=C(N/N=C/c1cccc(OCCN2CCOCC2)c1)c1ccc(NC(=O)c2ccccc2)cc1`: the IC50 is above 100 µM.

With `COc1cc(/C=N/NC(=O)c2ccc(NC(C)=O)cc2)cc(Br)c1O`, the IC50 is above 100 µM.

For the compound `COc1cc(/C=N/NC(=O)c2ccc(NC(C)=O)nc2)cc(Br)c1O`, the IC50 was above 100 µM.

Regarding `O=C(N/N=C/c1cc(Br)ccc1O)c1ccncc1`, the half-inhibitory concentration (IC50) amounted to 0.6 µM.

As to `COc1cc(CNNC(=O)c2ccc(NC(=O)c3ccccc3)cc2)cc(Br)c1O`, the IC50 was above 100 µM.

`COc1cc(/C=N/N(C)C(=O)c2ccc(NC(=O)c3ccccc3)cc2)cc(Br)c1O`: the IC50 is above 12 µM.

Regarding `O=C(N/N=C/c1ccncc1)c1ccc(NC(=O)c2ccccc2)cc1`, the IC50 was above 100 µM.

Turning to `COc1cc(/C=N/NC(=O)c2ccc(NC(=O)c3ccccc3)c(COCCN(C)C)c2)cc(Br)c1O`, the half-inhibitory concentration (IC50) is above 100 µM.

For `COc1cc(/C=N/NC(=O)C2CCOCC2)cc(Br)c1O`, the IC50 was above 100 µM.

Turning to `COc1cc(/C=N/NC(=O)c2ccncc2)cc(Br)c1O`, the IC50 was above 100 µM.

Turning to `COc1cc(/C=N/NC(=O)c2ccccc2)cc(Br)c1O`, the IC50 was above 100 µM.

Regarding `COc1cc(CCNC(=O)c2ccc(NC(=O)c3ccccc3)cc2)cc(Br)c1O`, the IC50 was above 100 µM.

The next test has as its target T1, Histone chaperone ASF1A. The test is described as follows: Inhibition of globular core domain of Asf1 (unknown origin) binding with H3/H4 after 15 to 30 mins by ELISA assay. In outline: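 Wells coated with H3/H4 dimer at 1 μg/mL in PBS-T at 4°C overnight, then blocked with 5% milk in PBS-T. Asf1 globular core at 5 μM preincubated with compound at 100 μM (or various concentrations) for 1 h at 4°C. Samples diluted in 10 mM Tris pH 7.9, 1 mM DTT and bound to plate 1 h at room temperature. Bound Asf1 detected with anti-Asf1 and HRP secondary antibodies, then TMB for 15–30 min; OD read at 450 nm.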
(ELISA stands for enzyme-linked immunosorbent assay.)
For the compound `COc1ccc(-c2cc([C@@H](O)[C@@H]3CCCCN3)c3ccccc3n2)cc1` (racemic), the inhibition entry is “Active”.

Take `COc1cc(C2C(Cl)C(=O)N2NC(=O)c2ccc(N)cc2)cc(Br)c1O` (configuration not stated): the inhibition entry was “Active”.

The next test relates to MDA-MB-231. Kind of test: Cytotoxicity against human MDA-MB-231 cells assessed as inhibition of cell viability at 24 uM after 24 hrs by trypan blue exclusion assay. Type of test: functional, cell-based. In short, it runs like this:
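MDA-MB-231 cells grown to 80% confluence, seeded at 1.5 × 10^5 cells/mL and incubated overnight. Medium then replaced with serum-free medium containing drug at 24 μM. After 1 h, FBS added to each well. Viable cell density counted by trypan blue exclusion after a further 24 h. Viability expressed as percent of DMSO-only control.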
Take `COc1ccc(-c2cc([C@@H](O)[C@@H]3CCCCN3)c3ccccc3n2)cc1` (racemic): the inhibition entry is “Active”.

For `COc1ccc(-c2cc(C(=O)C3CCCCN3)c3ccccc3n2)cc1` (configuration not stated), the inhibition entry was “inactive”.

Turning to `CCN(CC)C(=O)c1cc(-c2ccc(OC)cc2)nc2ccccc12`, the inhibition entry is “inactive”.

Regarding `COc1ccc(-c2cc(C(=O)N3CCCCC3)c3ccccc3n2)cc1`, the inhibition entry was “inactive”.

As to `COc1ccc(-c2cc([C@H](O)[C@@H]3CCCCN3)c3ccccc3n2)cc1` (racemic), the inhibition entry was “Active”.

Consider `COc1ccc(-c2cc(C(=O)NCCO)c3ccccc3n2)cc1`, for which the inhibition entry is “inactive”.

As for `COc1ccc(-c2cc(C(=O)N(C)C)c3ccccc3n2)cc1`, the inhibition entry is “inactive”.

Regarding `COc1ccc(-c2cc(C(=O)N3CCOCC3)c3ccccc3n2)cc1`, the inhibition entry is “inactive”.
